From article PMC3016465 (Proteins, 2011)
“Also recorded” adds a separate entry of the source.

What was measured:
AβO = test: EPR of position 264 spin-labeled apoE with HDL or VLDL, with or without AβO; assay type: binding; settings: for EPR response to AβO in presence of HDL / VLDL: apoE 30 μM, HDL or VLDL 850 mg/dL, oligomeric Aβ(1-40) 100 μM, one hour at 37 °C; for EPR response to HDL / VLDL without AβO: apoE spin-labeled at 264, HDL or VLDL, Supplemental Figure S2
Outline: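 Human apoE isoforms (Cys at 264) expressed in E. coli BL21(DE3)AI, purified from inclusion bodies in 8 M urea, labeled with MTS-SL and refolded into PBS pH 7.4. HDL or VLDL came from postprandial human plasma by ultracentrifugation. […] Samples were incubated, then run as X-band EPR (loop-gap resonator, sealed quartz capillary), with vehicle controls.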

Aβ^(26TOAC) = test: EPR of Aβ^; assay type: binding; settings: apoE 30 μM; 40 μM Aβ (1 part Aβ^(26TOAC) to 3 parts native Aβ(1-40)), scanned immediately after introduction into aqueous buffer
Aβ = settings: cited from earlier work
[1] = Atomic force microscopy of oligomers; assay type: physicochemical
N2a cells = test: MTT cytotoxicity assay; assay type: cell-based; settings: oligomeric peptide, one day after addition
[2] = Circular dichroism of spin-labeled apoE; assay type: physicochemical; settings: spin-labeled W264C apoE4 vs wt apoE4; Supplementary Material
[3] = tested on: neuronal death / neurite outgrowth; settings: independent of Aβ; ref [15]; cited from earlier work
Aβ fibrils = settings: in vitro; ref [19]; cited from earlier work
VLDL and HDL = settings: ref [10]; cited from earlier work

Substance: E3-like protein: apoE3-like protein: R112->S mutation in the apoE4-W264C template
- EPR response to AβO in presence of HDL / VLDL (AβO): the influence of AβO on the E3-like protein is clearly greater in the presence of HDL
- EPR response to HDL / VLDL without AβO (AβO): becomes more ordered; where the spectra of spin-labeled 264 are similarly broadened by HDL and VLDL
- effect of apoE on the Aβ^(26TOAC) EPR spectrum (Aβ^(26TOAC)): Only the E3-like protein induces a broadening of the Aβ^(26TOAC) spectra
- propensity to form SDS-resistant complex with Aβ (Aβ; E3-like mutant (Cys112→Ser) relative to apoE4, ref [29]): higher (relative to apoE4) propensity to form an SDS-resistant complex with Aβ

Substance: AβO: soluble Aβ oligomer
- time to formation of fibrillar aggregates after spotting ([1]; AFM, AβO 50 μM, on mica surface): ≤ 1 min
- average volume of initial AβO species ([1]; AFM, set of 11, assuming simple spherical particle): 203 ± 26 nm^3
- upper limit of oligomer size ([1]; efficient packing of the peptide in the particle is unlikely): ≤ 30 -mer
- protein mass of AβO particle ([1]; estimated from AFM volume, if packed similar to a globular protein): ~ 160 kD

Substance: Aβ(1-40): native Aβ(1-40) peptide (Bachem Cat # 1194.0001)
- cell death (N2a cells): 60-75%

Substance: apoE4: h_apoE4 protein containing the W264->Cys (apoE4-W264C) substitution
- EPR response to AβO in presence of HDL / VLDL (AβO): slightly stronger binding effect of apoE4 to AβO in the presence of VLDL than HDL
- EPR response to HDL / VLDL without AβO (AβO): shows little change with HDL, and a slight increase in amplitude with VLDL
- effect of apoE on the Aβ^(26TOAC) EPR spectrum (Aβ^(26TOAC)): produces a spectrum that is identical to TOAC-labeled sample added to PBS alone; also recorded: had no significant effect on the Aβ^(26TOAC) spectrum
- CD analysis of spin-labeled protein [2]: indistinguishable from wt apoE4
- neuronal death [3]: induces neuronal death and forms large fibril-like assemblies
- association with Aβ, SDS-resistant apoE-Aβ on gels (Aβ; in vitro, ref [13]): higher apoE4 association in vitro
- affinity of lipid-free apoE4 for Aβ vs apoE3 (Aβ; lipid-free apoE, ref [14],[19]): binds Aβ with a higher affinity than apoE3 and promotes fibrillization of Aβ
- stimulation of Aβ fibril assembly (Aβ fibrils): in vitro assembly of Aβ fibrils is stimulated by apoE, and more so by the E4 isoform
- lipoprotein preference (VLDL and HDL): preference of E4 to bind VLDL over HDL
